Experimental data: ChEMBL document CHEMBL1135349, “Synthesis and evaluation of novel pyrrolidinyl sordaricin derivatives as antifungal agents” (2002)
≈ marks a conversion by molar mass, not a printed value.

What was measured:
Assay type in all cases: functional
Aspergillus fumigatus = test: Minimum concentration required to inhibit the growth of Aspergillus fumigatus ATCC 26430 was determined
Method in brief: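 Microplate broth assay in RPMI1640 buffered at pH 7.0, incubated at 30 °C. The MIC was taken as the lowest test concentration giving 80% growth inhibition.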

Nakaseomyces glabratus = test: Minimum concentration required to inhibit the growth of Candida glabrata ATCC 90030 was determined
Method in brief: (§1)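 Yeast cells grown in microplates in RPMI1640 buffered to pH 7.0 at 35 °C, without serum. The MIC is the lowest concentration that inhibits growth by 80%.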

Candida parapsilosis = test: Minimum concentration required to inhibit the growth of Candida parapsilosis ATCC 90018 was determined; details: Lodderomyces parapsilosis; method in brief: as §1
Candida tropicalis = test: Minimum concentration required to inhibit the growth of Candida tropicalis ATCC750 was determined; method in brief: as §1
Candida albicans [1] = test: Minimum concentration required to inhibit the growth of Candida albicans ATCC 24433 was determined; method in brief: as §1
Candida albicans [2] = test: Minimum concentration required to inhibit the growth of Candida albicans ATCC 24433 was determined in the presence of horse serum (20%).
Method in brief: (§2)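 Run in RPMI1640 buffered at pH 7.0 with 20% horse serum added for the incubation, in microplates at 35 °C. The MIC is the lowest concentration inhibiting growth by 80%.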

Candida albicans [3] = test: Minimum concentration required to inhibit the growth of Candida albicans ATCC 64550 was determined; method in brief: as §1
Candida albicans [4] = test: Minimum concentration required to inhibit the growth of Candida albicans SANK51486 was determined; method in brief: as §1
Candida albicans [5] = test: Minimum concentration required to inhibit the growth of Candida albicans TIMM3164 was determined; method in brief: as §1
Cryptococcus neoformans = test: Minimum concentration required to inhibit the growth of Cryptococcus neoformans TIMM1855 was determined
Method in brief: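 Medium was yeast nitrogen base buffered at pH 7.0, with microplates incubated at 35 °C. The MIC was defined as the lowest concentration producing 80% growth inhibition.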

Candida albicans [6] = test: Minimum concentration required to inhibit the growth of Candida albicans SANK51486 was determined in the presence of horse serum (20%).; method in brief: as §2

Row | SMILES | MIC (Aspergillus fumigatus) | MIC (Nakaseomyces glabratus) | MIC (Candida parapsilosis) | MIC (Candida tropicalis) | MIC (Candida albicans [1]) | MIC (Candida albicans [2]) | MIC (Candida albicans [3]) | MIC (Candida albicans [4]) | MIC (Candida albicans [5]) | MIC (Cryptococcus neoformans) | MIC (Candida albicans [6])
1 | COc1ccc(CN2C[C@H](OCC34C[C@@H]5[C@H](C)CC[C@H]5C5(C=O)CC3C=C(C(C)C)C45C(=O)O)C[C@@H]2C)cc1 (some centres undefined) | > 16 µg/mL | 16 µg/mL (≈ 29.9 µM) | > 16 µg/mL | 4 µg/mL (≈ 7.47 µM) | 0.5 µg/mL (≈ 0.933 µM) | 1 µg/mL | 0.5 µg/mL (≈ 0.933 µM) | 0.25 µg/mL (≈ 0.467 µM) | 0.5 µg/mL (≈ 0.933 µM) | > 16 µg/mL | 0.5 µg/mL
2 | C/C=C/C=C\C(=O)O[C@H]1[C@H](O)[C@H](OCC23C[C@@H]4[C@H](C)CC[C@H]4C4(C=O)CC2C=C(C(C)C)C34C(=O)O)O[C@H](C)[C@H]1OC (some centres undefined) | > 4 µg/mL | > 4 µg/mL | > 4 µg/mL | 0.5 µg/mL (≈ 0.852 µM) | 0.5 µg/mL (≈ 0.852 µM) | 4 µg/mL | 0.5 µg/mL (≈ 0.852 µM) | 0.25 µg/mL (≈ 0.426 µM) | 0.5 µg/mL (≈ 0.852 µM) | 0.25 µg/mL (≈ 0.426 µM) | 
3 | C=C(C)CN1C[C@H](OCC23C[C@@H]4[C@H](C)CC[C@H]4C4(C=O)CC2C=C(C(C)C)C34C(=O)O)O[C@H](C)[C@@H](OC)C1 (some centres undefined) | > 16 µg/mL | 0.25 µg/mL (≈ 0.472 µM) | > 16 µg/mL | 0.13 µg/mL (≈ 0.245 µM) | 0.03 µg/mL (≈ 0.0566 µM) | 0.5 µg/mL | 0.03 µg/mL (≈ 0.0566 µM) | 0.02 µg/mL (≈ 0.0378 µM) | 0.03 µg/mL (≈ 0.0566 µM) | 0.25 µg/mL (≈ 0.472 µM) | 0.25 µg/mL
4 | OC(Cn1cncn1)(Cn1cncn1)c1ccc(F)cc1F [FLUCONAZOLE] | > 4 µg/mL | > 4 µg/mL | 0.5 µg/mL (≈ 1.63 µM) | 2 µg/mL (≈ 6.53 µM) | 0.5 µg/mL (≈ 1.63 µM) |  | > 4 µg/mL | 0.25 µg/mL (≈ 0.816 µM) | > 4 µg/mL | > 4 µg/mL | 
5 | CC(C)C1=CC2CC3(C=O)[C@@H]4CC[C@@H](C)[C@H]4CC2(CS[C@@H]2C[C@H](C)N(Cc4ccccc4)C2)C13C(=O)O (some centres undefined) | > 16 µg/mL | > 16 µg/mL | > 16 µg/mL | 4 µg/mL (≈ 7.67 µM) | 0.5 µg/mL (≈ 0.958 µM) | 8 µg/mL | 1 µg/mL (≈ 1.92 µM) | 0.25 µg/mL (≈ 0.479 µM) | 1 µg/mL (≈ 1.92 µM) | > 16 µg/mL | 4 µg/mL
6 | CC(C)C1=CC2CC3(C=O)[C@@H]4CC[C@@H](C)[C@H]4CC2(CO[C@@H]2C[C@H](C)N(Cc4ccccc4)C2)C13C(=O)O (some centres undefined) | > 16 µg/mL | > 16 µg/mL | > 16 µg/mL | 8 µg/mL (≈ 15.8 µM) | 1 µg/mL (≈ 1.98 µM) | 4 µg/mL | 2 µg/mL (≈ 3.95 µM) | 0.5 µg/mL (≈ 0.989 µM) | 2 µg/mL (≈ 3.95 µM) | > 16 µg/mL | 1 µg/mL
7 | CC(C)C1=CC2CC3(C=O)[C@@H]4CC[C@@H](C)[C@H]4CC2(CO[C@@H]2C[C@H](C)N(Cc4ccc5c(c4)OCO5)C2)C13C(=O)O (some centres undefined) | > 16 µg/mL | > 16 µg/mL | > 16 µg/mL | 4 µg/mL (≈ 7.28 µM) | 0.25 µg/mL (≈ 0.455 µM) | 1 µg/mL | 0.5 µg/mL (≈ 0.91 µM) | 0.13 µg/mL (≈ 0.236 µM) | 0.5 µg/mL (≈ 0.91 µM) | > 16 µg/mL | 0.5 µg/mL
